The text below walks through data of paper PMC3742633 (Molecular cancer therapeutics, 2013).

In general, GI50 refers to the concentration giving 50% growth inhibition. Higher therefore signals less potent growth inhibition.

A value given as a limit tells only on which side of the number the result lay.

The subject of one data set is A549/ATCC. As to the kind of experiment: NCI 60 cell line screen, Sulforhodamine B Assay. The class given is cell-based. The conditions noted are these: Homo sapiens, A549, 48 h. In a few lines: (§1)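 Run through the NCI-60 screening service: human cancer cell lines exposed to test compound for 48 h. Growth read as cellular protein content by sulforhodamine B staining, and GI50 derived from this.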

A further data set deals with HT29. The data set can be described thus: NCI 60 cell line screen, Sulforhodamine B Assay. The note with it: Homo sapiens, HT-29, 48 h. The class given is cell-based. In short, it runs like this: as §1
The test system of a further data set is SF-268. As to the kind of experiment: NCI 60 cell line screen, Sulforhodamine B Assay. The class given is cell-based. The note with it: Homo sapiens, SF-268, 48 h. In a few lines: as §1
In the next data set the test system is M14. The data set can be described thus: NCI 60 cell line screen, Sulforhodamine B Assay. The class given is cell-based. The conditions noted are these: Homo sapiens, M14, 48 h. In short, it runs like this: as §1
A further data set deals with SK-MEL-28. The data set can be described thus: NCI 60 cell line screen, Sulforhodamine B Assay. It counts as cell-based. The conditions noted are these: Homo sapiens, SK-MEL-28, 48 h. In a few lines:
(§2)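 Run through the National Cancer Institute 60 cell line screening service on its panel of 59 human cancer lines in vitro. Cytostatic/toxic effect was read as cellular protein content (sulforhodamine B) over 48 h.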

The test system of another data set is OVCAR-5. As to the kind of experiment: NCI 60 cell line screen, Sulforhodamine B Assay. The note with it: Homo sapiens, OVCAR-5, 48 h. It counts as cell-based. In short, it runs like this: as §1
The subject of another data set is NCI/ADR-RES. The data set can be described thus: NCI 60 cell line screen, Sulforhodamine B Assay. The class given is cell-based. The conditions noted are these: Homo sapiens, 48 h. In a few lines:
as §1

In the next data set the test system is 786–0. The data set can be described thus: NCI 60 cell line screen, Sulforhodamine B Assay. The note with it: Homo sapiens, 786-0, 48 h. The class given is cell-based. In short, it runs like this:
as §1

A further data set has as its system ACHN. As to the kind of experiment: NCI 60 cell line screen, Sulforhodamine B Assay. It counts as cell-based. The conditions noted are these: Homo sapiens, 48 h. In a few lines:
as §1

The next data set has as its system SN12C. As to the kind of experiment: NCI 60 cell line screen, Sulforhodamine B Assay. The class given is cell-based. The note with it: Homo sapiens, 48 h. In short, it runs like this:
as §2

The test system of another data set is MDA-MB-231/ATCC. As to the kind of experiment: NCI 60 cell line screen, Sulforhodamine B Assay. The class given is cell-based. The note with it: Homo sapiens, MDA-MB-231, 48 h. In a few lines: as §1
Data set [1] is described as follows: Tolerability of intraperitoneal PFK15. The conditions noted are these: 25 mg/kg i.p. every three days.

As to `O=C(C=Cc1ccc2ccccc2n1)c1ccncc1` [PFK15, 1-(4-pyridinyl)-3-(2-quinolinyl)-2-propen-1-one], the GI50 in the data set with A549/ATCC worked out at 5.37 µM; in the data set with HT29 it was 2.51 µM; in the data set on SF-268, 5.25 µM; in the data set on M14, 3.72 µM; in the data set with SK-MEL-28, 2.09 µM; in the data set with OVCAR-5, 5.37 µM. For the same compound, the GI50 stood at 3.89 µM in the data set with NCI/ADR-RES; 2 µM in the data set on 786–0; 2.04 µM in the data set with ACHN; 1.86 µM with SN12C; 2.04 µM in the data set with MDA-MB-231/ATCC. This compound also registered a body mass loss in data set [1] of less than 10%. For the same compound, the “end organ toxicity based on blood, urine and histological analyses” value in [1] is reported as “no end organ toxicity”.
